Assay [1] is filed under the species Cavia porcellus. Description: Antagonist affinity, in electrically paced (1 Hz) guinea pig left atria using the APE as agonist. The class given is functional. In short, it runs like this:
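Driven guinea pig left atria paced at 1 Hz, with cumulative agonist concentration–response curves. Each antagonist was tested at one concentration, 0.1 µM, incubated 1 h. pK_B was calculated from the dose ratio as −log{[antagonist]/(DR−1)}. Mean ± SE of four experiments.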

The species named for assay [2] is Cavia porcellus. Description: Antagonist affinity, in electrically paced (1 Hz) guinea pig left atria using 1'-[8-(1-(2-methoxy -benzyl)-[4,4']bipiperidinyl)-octyl]-1-(2-methoxy-benzyl)-[4,4']biiperidinyl as agonist. Format: functional. The method, boiled down: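 Driven guinea pig left atria paced at 1 Hz. Each antagonist was tested at one concentration, 0.1 µM, incubated 1 h. One tissue received the antagonist and a second untreated tissue served as control, each giving a cumulative agonist concentration–response curve. pK_B = −log{[antagonist]/(DR−1)}. Mean ± SE of four experiments.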

Assay [3] is filed under the species Cavia porcellus. The experiment in a line: Antagonist affinity, in electrically paced (1 Hz) guinea pig left atria using N-dodecyl lysine amide as agonist.
For assay [4], the target named is T1, Muscarinic acetylcholine receptor M3 (Homo sapiens, UniProt P20309). The experiment in a line: Affinity for human M3 cloned muscarinic receptor subtype expressed in CHO-K1 cells at a concentration of 10 uM. The class given is cell-based.
Target sequence in this assay (P20309 whole entry, looked up): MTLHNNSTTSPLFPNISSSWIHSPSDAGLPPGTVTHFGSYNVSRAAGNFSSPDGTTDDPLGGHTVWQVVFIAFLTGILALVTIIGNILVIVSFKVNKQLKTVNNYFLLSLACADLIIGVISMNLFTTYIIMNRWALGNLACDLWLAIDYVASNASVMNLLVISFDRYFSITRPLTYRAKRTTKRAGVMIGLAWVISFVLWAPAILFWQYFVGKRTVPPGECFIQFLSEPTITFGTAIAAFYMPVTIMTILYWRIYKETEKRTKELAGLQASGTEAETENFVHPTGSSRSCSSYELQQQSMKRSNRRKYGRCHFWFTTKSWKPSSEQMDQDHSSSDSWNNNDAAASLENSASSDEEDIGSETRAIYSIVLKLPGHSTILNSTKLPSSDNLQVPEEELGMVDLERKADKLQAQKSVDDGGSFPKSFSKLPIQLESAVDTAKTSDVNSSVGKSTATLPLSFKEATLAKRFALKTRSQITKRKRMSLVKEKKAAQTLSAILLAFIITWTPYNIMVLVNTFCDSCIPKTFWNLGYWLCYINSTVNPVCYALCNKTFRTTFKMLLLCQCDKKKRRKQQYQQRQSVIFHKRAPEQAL
For assay [5], the species on record is Cavia porcellus. The experiment in a line: Inotropic responses, induced by the compound in electrically paced (Hz) guinea pig left atria. The class given is functional. The method, boiled down:
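Left atria from guinea pig were electrically driven at 1 Hz, and negative inotropic effect was recorded. Cumulative concentration–response curves were run, with arecaidine propargyl ester (APE) as the muscarinic agonist reference. EC50 came from nonlinear regression curve fitting as the mean ± SE of at least four independent experiments.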

Assay [6] is filed under the species Cavia porcellus. Description: Inotropic response relative to APE (APE = 100) in electrically paced (Hz) guinea pig left atria. The class given is functional.
Assay [7] concerns the target T2, Muscarinic acetylcholine receptor M2 (Homo sapiens) (UniProt P08172).
T2 sequence (whole entry): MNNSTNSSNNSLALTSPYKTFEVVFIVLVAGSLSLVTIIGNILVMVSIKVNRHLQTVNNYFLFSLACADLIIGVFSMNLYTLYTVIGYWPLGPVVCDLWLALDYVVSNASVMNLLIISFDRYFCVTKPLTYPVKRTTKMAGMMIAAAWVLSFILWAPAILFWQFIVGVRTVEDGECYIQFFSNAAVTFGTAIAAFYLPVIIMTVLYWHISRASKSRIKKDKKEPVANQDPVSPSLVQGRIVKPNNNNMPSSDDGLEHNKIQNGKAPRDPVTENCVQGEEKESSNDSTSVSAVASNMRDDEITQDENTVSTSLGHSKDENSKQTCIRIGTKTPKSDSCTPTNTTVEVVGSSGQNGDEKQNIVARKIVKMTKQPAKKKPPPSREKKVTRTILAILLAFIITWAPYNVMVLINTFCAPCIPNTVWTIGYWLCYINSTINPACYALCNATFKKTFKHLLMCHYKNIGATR
The experiment in a line: Affinity for human muscarinic acetylcholine receptor M2 expressed in CHO-K1 cells at a concentration of 10 uM. Format: cell-based.

The target of assay [8] is T3, Muscarinic acetylcholine receptor M1 (Homo sapiens) (UniProt P11229).
T3 sequence (whole entry): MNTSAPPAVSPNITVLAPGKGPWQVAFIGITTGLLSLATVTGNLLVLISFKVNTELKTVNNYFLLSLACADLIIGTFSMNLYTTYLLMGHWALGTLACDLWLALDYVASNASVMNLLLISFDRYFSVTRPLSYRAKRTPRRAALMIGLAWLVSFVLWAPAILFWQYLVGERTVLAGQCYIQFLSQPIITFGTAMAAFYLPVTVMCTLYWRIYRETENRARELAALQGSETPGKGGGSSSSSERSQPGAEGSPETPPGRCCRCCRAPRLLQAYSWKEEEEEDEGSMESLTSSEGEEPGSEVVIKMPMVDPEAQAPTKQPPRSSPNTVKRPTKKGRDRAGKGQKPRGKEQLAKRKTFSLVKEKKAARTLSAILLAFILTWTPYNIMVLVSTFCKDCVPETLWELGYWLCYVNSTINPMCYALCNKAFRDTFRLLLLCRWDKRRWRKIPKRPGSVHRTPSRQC
Description: Affinity for human M1 cloned muscarinic receptor subtype expressed in CHO-K1 cells at a concentration of 10 uM. The class given is cell-based.

Assay [9] concerns the target T4, Muscarinic acetylcholine receptor M5 (Homo sapiens) (UniProt P08912).
T4 sequence (whole entry): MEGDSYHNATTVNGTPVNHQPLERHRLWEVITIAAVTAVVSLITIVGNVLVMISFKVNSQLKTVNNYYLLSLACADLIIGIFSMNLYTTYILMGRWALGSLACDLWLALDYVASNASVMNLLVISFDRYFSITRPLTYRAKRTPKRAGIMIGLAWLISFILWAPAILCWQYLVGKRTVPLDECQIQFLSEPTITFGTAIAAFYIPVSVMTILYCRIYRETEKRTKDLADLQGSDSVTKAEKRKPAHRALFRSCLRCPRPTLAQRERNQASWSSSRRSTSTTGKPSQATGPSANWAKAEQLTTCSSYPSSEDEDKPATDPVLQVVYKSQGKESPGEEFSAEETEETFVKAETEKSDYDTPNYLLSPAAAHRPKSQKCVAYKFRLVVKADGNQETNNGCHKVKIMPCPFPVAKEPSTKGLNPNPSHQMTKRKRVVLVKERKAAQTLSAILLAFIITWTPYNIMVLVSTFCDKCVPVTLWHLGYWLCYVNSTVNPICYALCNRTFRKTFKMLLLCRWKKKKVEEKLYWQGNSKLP
The experiment in a line: Affinity for human muscarinic acetylcholine receptor M5 subtype expressed in CHO-K1 cells at a concentration of 10 uM. Format: cell-based.

Assay [10] concerns the target T5, Muscarinic acetylcholine receptor M4 (Homo sapiens) (UniProt P08173).
T5 sequence (whole entry): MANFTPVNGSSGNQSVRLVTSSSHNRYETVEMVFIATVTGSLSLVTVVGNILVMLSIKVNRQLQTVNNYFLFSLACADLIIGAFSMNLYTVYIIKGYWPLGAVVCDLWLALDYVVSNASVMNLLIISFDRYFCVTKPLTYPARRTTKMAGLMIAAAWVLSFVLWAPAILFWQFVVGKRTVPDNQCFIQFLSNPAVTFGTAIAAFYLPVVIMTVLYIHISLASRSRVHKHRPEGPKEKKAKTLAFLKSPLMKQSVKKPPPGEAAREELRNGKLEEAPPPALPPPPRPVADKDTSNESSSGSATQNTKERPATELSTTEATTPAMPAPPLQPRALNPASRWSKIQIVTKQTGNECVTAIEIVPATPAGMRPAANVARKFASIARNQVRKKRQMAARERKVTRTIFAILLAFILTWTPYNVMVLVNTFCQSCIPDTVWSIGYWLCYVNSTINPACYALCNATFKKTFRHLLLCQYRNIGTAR
The experiment in a line: Affinity for human M4 cloned muscarinic receptor subtype expressed in CHO-K1 cells at a concentration of 10 uM. Format: cell-based.

The target of assay [11] is T6, Muscarinic acetylcholine receptor M2 (Homo sapiens, UniProt P08172).
T6 sequence (P08172 whole entry): T2 sequence (whole entry)
The experiment in a line: Binding affinity against muscarinic acetylcholine receptor M2.

Assay [12] deals with T7, Muscarinic acetylcholine receptor M4 (Homo sapiens, UniProt P08173).
T7 sequence (P08173 whole entry): T5 sequence (whole entry)
Description: Affinity for human M4 cloned muscarinic receptor subtype expressed in CHO-K1 cells. The class given is cell-based. In short, it runs like this:
(§1)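 Radioligand displacement of [³H]NMS in CHO-K1 cells expressing human cloned muscarinic M1–M5 receptors. IC50 values were converted to Ki with the Cheng–Prusoff equation. Results are means ± SE of two to three experiments, each run in triplicate.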

For assay [13], the target named is T8, Muscarinic acetylcholine receptor M1 (Homo sapiens, UniProt P11229).
T8 sequence (P11229 whole entry): T3 sequence (whole entry)
The experiment in a line: Affinity for human M1 cloned muscarinic receptor subtype expressed in CHO-K1 cells. The class given is cell-based. The method, boiled down:
as §1

In assay [14] the target is T9, Muscarinic acetylcholine receptor M5 (Homo sapiens, UniProt P08912).
T9 sequence (P08912 whole entry): T4 sequence (whole entry)
The experiment in a line: Affinity for human muscarinic acetylcholine receptor M5 subtype expressed in CHO-K1 cells. Format: cell-based. The method, boiled down: as §1

The target in assay [15] is T1, Muscarinic acetylcholine receptor M3. The experiment in a line: Affinity for human M3 cloned muscarinic receptor subtype expressed in CHO-K1 cells. The class given is cell-based. In short, it runs like this: as §1
Target sequence in this assay (P20309 whole entry): as the sequence (P20309 whole entry, looked up) above
The target in assay [16] is T6, Muscarinic acetylcholine receptor M2. Description: biochemical.

For orientation: pKB means −log10 of the KB, conventionally taken in molar units. Higher therefore signals a low KB. As usually defined, the EC50 is the concentration at which the effect is half-maximal. High values mean lower potency in that assay, low ones higher potency in that assay. What is called Ki is a measure of affinity in units of concentration, obtained from inhibition or displacement. High values mean weaker binding, low ones tighter binding.

On to `CN1[C@@H]2CC[C@H]1C[C@@H](OC(=O)C(CO)c1ccccc1)C2` (some centres not stated) [ATROPINE], for which the pKB in the assay listed under Cavia porcellus [1] came to 9.15; in the assay filed under Cavia porcellus [2], 7.18; in the assay filed under Cavia porcellus [3], 7.45.

Consider `CCCCCCCCCCCCNC(CCCCN)C(N)=O` (configuration not stated), for which the Reduction in assay [4] turned out to be 17%; in assay [7] it was 13%; in [8], 17%; in assay [9], 24%; in [10], 0%. The concentration for a half-maximal effect (EC50) in the assay filed under Cavia porcellus [5] was 0.339 nM. Besides, the Relative efficacy in the assay filed under Cavia porcellus [6] amounted to 82.

`COc1ccccc1CN1CCC(C2CCN(C(C)=O)CC2)CC1` showed an EC50 in the assay listed under Cavia porcellus [5] of 1.29 nM. Besides, the Relative efficacy in the assay filed under Cavia porcellus [6] worked out at 79.

For `COc1ccccc1CN1CCC(C2CCN(CCCCCCCCN3CCC(C4CCN(Cc5ccccc5OC)CC4)CC3)CC2)CC1` [PIPERTRAMINE], the Ki was 8.6 nM in assay [11]; 15.3 nM in assay [12]; 19.8 nM in assay [13]; 105 nM in assay [14]; 422 nM in [15]. The compound further showed an EC50 in the assay filed under Cavia porcellus [5] of 0.224 nM. In addition, the Relative efficacy in the assay filed under Cavia porcellus [6] was 84.

For `COc1ccccc1CN1CCC(C2CCN(C)CC2)CC1`, the Reduction came to 12% in [4]; 35% in assay [7]; 17% in [8]; 25% in assay [9]; 25% in assay [10]. Further, in the assay filed under Cavia porcellus [5], a half-maximal effect (EC50) was put at 0.603 nM. Moreover, the Relative efficacy in the assay listed under Cavia porcellus [6] is reported as 70.

`COc1ccccc1CN1CCC(C2CCN(C(=O)CCCCCCC(=O)N3CCC(C4CCN(Cc5ccccc5OC)CC4)CC3)CC2)CC1` [PIPERTRAMINE AMIDE]: the Ki in assay [16] amounted to 9.2 nM; in assay [12] it was 16.6 nM; in [13], 108 nM; in [14], 183 nM; in assay [15] it was 97.2 nM. The same compound had an EC50 in the assay filed under Cavia porcellus [5] of 0.398 nM. Moreover, the Relative efficacy in the assay filed under Cavia porcellus [6] was 85.

`C#CCOC(=O)C1=CCCN(C)C1` [ARECAIDINE PROPARGYL ESTER] showed an EC50 in the assay filed under Cavia porcellus [5] of 7.08 nM. In the assay filed under Cavia porcellus [6], this compound registered a Relative efficacy of 100.

As for `COc1ccccc1CN1CCC(C2CCNCC2)CC1`, the Reduction amounted to 12% in [4]; 49% in [7]; 22% in assay [8]; 29% in assay [9]; 28% in assay [10]. A half-maximal effect in the assay filed under Cavia porcellus [5] (EC50) was put at 0.525 nM. In addition, the Relative efficacy in the assay listed under Cavia porcellus [6] was 75.

The record behind these values is ChEMBL document CHEMBL1134278, “Design, synthesis, and biological activity of methoctramine-related polyamines as putative G(i) protein activators” (J Med Chem, 2001).
